dFosB activator = mouse delta FosB homodimer activation; P13346; purified delta FosB, TAMRA-CDK5 oligo fluorescence polarization; percent of positive-control signal above neutral wells; activation, % at 25 µM; 0.99% of 340,000 active;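 active means mean activation above about 17%, with every replicate also reaching it, limit read from the data, passing the limit was not always enough; inconclusive means only one of the two conditions met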
CAL PDZ FP-1 = human CAL PDZ-peptide interaction inhibition; purified CAL PDZ, TMR-peptide fluorescence polarization, 1 h; inhibition, % at 20 µM; 0.02% of 330,000 active;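 active means highest replicate inhibition of at least 40%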;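 further: plate controls were DMSO neutral control wells for no effect and unlabeled competitor peptide control wells for full effect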
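material = purified tagged CAL PDZ domain construct (CerCALP) | compound dosing = 20 µM, one dose | times = 1 h at RT | measured by = fluorescence polarization from S- and P-plane intensities, G-factor corrected | read-out = inhibition from polarization loss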
SR-BI uptake up = enhances SR-BI lipid uptake from DiI-HDL; CHO ldlA[mSR-BI] cells, DiI-HDL uptake fluorescence, 3 h; 100 = double the neutral-control signal; 0.096% of 320,000 active; AID 504775; activation, % at 12.5 µM;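 active means mean replicate activation of at least 60% and every replicate at or above 60%; inconclusive means mean or all-replicate condition met, but not both; inactive means mean below 60% and not all replicates reaching 60%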;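 further: 0% = median plate neutral-control signal and 100% = twice that signal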
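Material: SR-BI-overexpressing, LDLR-lacking CHO cells | Dosing: Single compound concentration, delivered by pin transfer | Probe or stimulus: Labelled HDL, 10 µg/mL | Signal: Bottom-read cell fluorescence after medium removal, ex 550/em 595 nm | Schedule: 3 h, 37 °C | Evaluation: HDL uptake via cellular fluorescence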
SR-BI HDL uptake = mouse SR-BI HDL lipid transfer inhibition; inhibition, % at 12.5 µM; Q61009; 0.96% of 320,000 active; ldlA[mSR-BI] CHO cells, DiI-HDL uptake fluorescence, 3 h;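 active means mean replicate inhibition of at least 70% and a set share of replicates each scoring 70 or more; inconclusive means meets just one of the two criteria; inactive means fails both criteria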;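 further: 0% = median of neutral control wells and 100% = median of positive control wells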
Target sequence (Q61009 whole entry, looked up): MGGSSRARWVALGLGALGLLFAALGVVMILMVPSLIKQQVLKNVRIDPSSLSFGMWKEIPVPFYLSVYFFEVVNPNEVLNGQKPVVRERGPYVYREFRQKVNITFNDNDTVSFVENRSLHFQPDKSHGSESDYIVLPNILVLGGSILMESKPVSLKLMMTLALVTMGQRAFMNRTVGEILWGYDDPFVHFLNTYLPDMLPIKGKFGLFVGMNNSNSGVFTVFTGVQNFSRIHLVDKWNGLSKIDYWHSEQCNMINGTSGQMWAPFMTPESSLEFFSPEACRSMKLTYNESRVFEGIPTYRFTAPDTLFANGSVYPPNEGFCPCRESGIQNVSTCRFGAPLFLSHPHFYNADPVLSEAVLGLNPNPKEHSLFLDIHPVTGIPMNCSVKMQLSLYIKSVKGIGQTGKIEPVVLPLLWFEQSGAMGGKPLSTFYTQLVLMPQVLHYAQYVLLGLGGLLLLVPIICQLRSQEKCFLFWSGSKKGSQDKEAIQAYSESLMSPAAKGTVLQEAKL
CAL PDZ FP-2 = inhibitors of human CAL PDZ peptide binding; Q9HD26; purified CAL PDZ, TMR-peptide fluorescence polarization, 1 h; inhibition, % at 24.9 µM; 0.92% of 300,000 active; AID 602252;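 active means mean inhibition of at least 30% with at least half of replicates also reaching 30%; inconclusive means no clear call, values can overlap the other calls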;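 further: 0% = DMSO neutral control and 100% = excess unlabeled competitor peptide PRC23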
DiI quench = DiI fluorescence quenching in cell-free counter-screen | AID 540326 | AC50, µM (highest dose often 35 µM), inactives show at the highest dose activity change, negative = quenching | cell-free DiI-HDL fluorescence quenching, 30 min | shares compounds with SR-BI HDL uptake | 20% of 470 active;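 active means quenching, a falling signal, with AC50 below a set limit tied to the top valid dose, actives reach about 32 µM in these data; inconclusive means no clear call, values can overlap the other calls; inactive means rising signal, and the rest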
* hit, by the source's call. Rows were chosen to be rich in hits. Some 2.8% of all compounds tested hit in one or more screens of this group.

What do the screens show for `CC1Cc2ccccc2N1C(=O)Cn1nnc(-c2ccccc2NC(=O)C2CCC2)n1` (stereo not drawn)?
dFosB activator: -6; CAL PDZ FP-1: -4; SR-BI uptake up: -79; SR-BI HDL uptake: 79*; CAL PDZ FP-2: -1; DiI quench: 15%

How did Cc1ccc(C)c(N2CCN(CCCNC(=O)Cn3c(=O)c4cccn4c4cccnc43)CC2)c1 do in these assays?
dFosB activator: -16; CAL PDZ FP-1: -4; SR-BI uptake up: -70; SR-BI HDL uptake: inconclusive; CAL PDZ FP-2: -1; DiI quench: -3%

Results for Cc1ccc(NC(=O)c2cc(-c3ccco3)nc3ccccc23)cc1S(=O)(=O)N1CCOCC1 ?
dFosB activator: -11; CAL PDZ FP-1: -2; SR-BI uptake up: -102; SR-BI HDL uptake: 102*; CAL PDZ FP-2: -3; DiI quench: 0%

Results for COC(=O)[C@H]1C[C@H]1[C@@H](NC(=O)c1ccc[nH]1)c1ccccc1 ?
dFosB activator: -9; CAL PDZ FP-1: -1; SR-BI uptake up: 14; SR-BI HDL uptake: -14; CAL PDZ FP-2: -1

How did COc1ccc(-c2nnn(CC(=O)N(CC(=O)NC3CCCC3)c3cccc(C)c3)n2)cc1OC do in these assays?
dFosB activator: -13; CAL PDZ FP-1: -1; SR-BI uptake up: -83; SR-BI HDL uptake: 83*; CAL PDZ FP-2: -2; DiI quench: 0%

What do the screens show for `CC1CCc2c(sc(NC(=O)/C=C/c3cccs3)c2C(=O)O)C1` (stereo not drawn)?
dFosB activator: -3; CAL PDZ FP-1: 1; SR-BI uptake up: -7; SR-BI HDL uptake: 7; CAL PDZ FP-2: -4

How did CCC1CN(C(=O)N2CCC(C(=O)NCc3ccccc3OC)CC2)c2cc(C)ccc2O1 (stereo not drawn) do in these assays?
dFosB activator: -9; CAL PDZ FP-1: 0; SR-BI uptake up: -81; SR-BI HDL uptake: 81*; CAL PDZ FP-2: -2; DiI quench: -5%

What do the screens show for `CCC(C)NC(=O)Cn1cc(S(=O)(=O)N2CCN(c3ccccc3F)CC2)c2ccccc2c1=O` (stereo not drawn)?
dFosB activator: -6; CAL PDZ FP-1: -1; SR-BI uptake up: -87; SR-BI HDL uptake: 87*; CAL PDZ FP-2: 5; DiI quench: 4%

Results for Cc1nc2ccc(NC(=O)c3cncc(Br)c3)cc2s1 ?
dFosB activator: -2; CAL PDZ FP-1: 17; CAL PDZ FP-2: -2

Results for CCc1cc2cc3c(cc2nc1SCC(=O)OC(C)C)OCO3 ?
dFosB activator: -5; SR-BI uptake up: -77; SR-BI HDL uptake: 77*; CAL PDZ FP-2: -4; DiI quench: 4%

What do the screens show for `CN(CC(=O)Nc1ccccc1Cl)C(=O)c1ccc(-c2cccc(C(F)(F)F)c2)o1`?
dFosB activator: -18; CAL PDZ FP-1: 0; SR-BI uptake up: 6; SR-BI HDL uptake: -6; CAL PDZ FP-2: -2

How did O=C(Nc1cccc(-c2csc(Nc3ccc(Cl)cc3)n2)c1)c1cccc(C(F)(F)F)c1 do in these assays?
dFosB activator: 1; CAL PDZ FP-1: 1; SR-BI uptake up: -110; SR-BI HDL uptake: 110*; CAL PDZ FP-2: -2; DiI quench: 2.1µM*

What do the screens show for `O=C(COC(=O)COc1ccccc1)NC1CCS(=O)(=O)C1` (stereo not drawn)?
dFosB activator: 1; CAL PDZ FP-1: 0; SR-BI uptake up: -3; SR-BI HDL uptake: 3; CAL PDZ FP-2: -2

How did CCCCCCC(=O)Nc1nc(C)c(-c2csc(Nc3ccc(Cl)cc3)n2)s1 do in these assays?
dFosB activator: -5; CAL PDZ FP-1: 0; SR-BI uptake up: -120; SR-BI HDL uptake: 120*; CAL PDZ FP-2: 0; DiI quench: 1.1µM*

What do the screens show for `NC(=O)CC(NC(=O)Cc1cccc2ccccc12)c1ccc(NCCc2ccc(F)cc2)c([N+](=O)[O-])c1` (stereo not drawn)?
dFosB activator: -2; CAL PDZ FP-1: 0; SR-BI uptake up: 17; SR-BI HDL uptake: -17; CAL PDZ FP-2: 1

What do the screens show for `Cc1cc(NC(=O)COC(=O)C2CC(=O)N(c3ccc(Cl)cc3)C2)no1` (stereo not drawn)?
dFosB activator: -2; CAL PDZ FP-1: 0; SR-BI uptake up: 15; SR-BI HDL uptake: -15; CAL PDZ FP-2: 0

How did COc1ccc(N2CC(C(=O)NCCc3ccc(Cl)cc3)CC2=O)c(OC)c1 (stereo not drawn) do in these assays?
dFosB activator: -4; CAL PDZ FP-1: -3; SR-BI uptake up: -79; SR-BI HDL uptake: 79*; CAL PDZ FP-2: 1; DiI quench: -8%

What do the screens show for `Cc1ccc(C)c(NC(=O)C2CCCN(S(=O)(=O)c3cccnc3)C2)c1` (stereo not drawn)?
dFosB activator: -10; CAL PDZ FP-1: -2; SR-BI uptake up: -4; SR-BI HDL uptake: 4; CAL PDZ FP-2: -3

What do the screens show for `CC1(C)CC(NC(=O)c2cccc(Cl)c2)CC(C)(C)N1`?
dFosB activator: 2; CAL PDZ FP-1: -1; SR-BI uptake up: 18; SR-BI HDL uptake: -18; CAL PDZ FP-2: -3

What do the screens show for `Cc1cccc(OCC(=O)Nc2ccc(C(=O)Nc3ccccc3C(=O)O)cc2)c1C`?
dFosB activator: -10; CAL PDZ FP-1: -2; SR-BI uptake up: 7; SR-BI HDL uptake: -7; CAL PDZ FP-2: 3

How did COc1ccc(-c2ocnc2C(=O)NCc2nn(-c3ccccc3)nc2C)cc1 do in these assays?
dFosB activator: -10; CAL PDZ FP-1: -1; SR-BI uptake up: -29; SR-BI HDL uptake: 29; CAL PDZ FP-2: -4

How did Cc1cc(C(=O)C(C)OC(=O)C2=NNC(=O)CC2)c(C)n1-c1ccc(OC(F)F)cc1 (stereo not drawn) do in these assays?
dFosB activator: -1; CAL PDZ FP-1: 1; SR-BI uptake up: -82; SR-BI HDL uptake: 82*; CAL PDZ FP-2: -3; DiI quench: -2%

Results for O=C(CN1CCCC1c1cccs1)Nc1cccc(S(=O)(=O)N2CCCC2)c1 (stereo not drawn) ?
dFosB activator: -18; CAL PDZ FP-1: -1; SR-BI uptake up: -42; SR-BI HDL uptake: 42; CAL PDZ FP-2: -4

What do the screens show for `CSc1nsc(/C=C/Nc2ccc(F)cc2)c1C#N`?
dFosB activator: -19; CAL PDZ FP-1: -2; SR-BI uptake up: -44; SR-BI HDL uptake: 44; CAL PDZ FP-2: -3

What do the screens show for `CSc1cccc(NC(=S)N(CCCN2CCC(C)CC2)Cc2cccs2)c1`?
dFosB activator: 2; CAL PDZ FP-1: -2; SR-BI uptake up: 0; SR-BI HDL uptake: 0; CAL PDZ FP-2: 0
